According to ChEMBL document CHEMBL3779801, “Discovery of the Selective CYP17A1 Lyase Inhibitor BMS-351 for the Treatment of Prostate Cancer” (ACS Med Chem Lett, 2016):

Columns and labels:
[1] = target: T1, Steroid 17-alpha-hydroxylase/17,20 lyase (Homo sapiens, UniProt P05093); assay: Selectivity ratio of human CYP17A1 hydroxylase activity expressed in Escherichia coli using pregnenolone substrate to human CYP17A1 lyase activity expressed in HEK293 cell microsomes using [3H]-hydroxypregnenolone substrate
T1 sequence (P05093 whole entry): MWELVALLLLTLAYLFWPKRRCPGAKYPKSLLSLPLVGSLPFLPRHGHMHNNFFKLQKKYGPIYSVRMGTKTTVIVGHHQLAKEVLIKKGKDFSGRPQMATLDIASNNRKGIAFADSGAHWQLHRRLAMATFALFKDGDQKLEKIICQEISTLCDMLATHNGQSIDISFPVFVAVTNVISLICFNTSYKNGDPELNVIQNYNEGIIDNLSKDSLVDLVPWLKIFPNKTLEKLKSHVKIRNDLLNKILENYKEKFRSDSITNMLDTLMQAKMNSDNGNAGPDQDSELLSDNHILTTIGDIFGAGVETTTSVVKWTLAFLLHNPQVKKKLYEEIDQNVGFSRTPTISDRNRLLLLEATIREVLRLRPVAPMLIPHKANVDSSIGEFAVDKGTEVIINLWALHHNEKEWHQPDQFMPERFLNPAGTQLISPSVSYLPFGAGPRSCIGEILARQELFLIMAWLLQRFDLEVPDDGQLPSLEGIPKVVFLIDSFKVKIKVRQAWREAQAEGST
Outline: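 Hydroxylase and lyase activities were run with different enzyme preparations, so the hydroxylase/lyase ratios are estimates.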

[2] = Metabolic stability in mouse liver microsomes assessed as parent compound remaining at 0.5 uM incubated for 10 mins; format: ADME; settings: read-out: Stability
Outline: (§1)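 Compound at 0.5 μM was incubated with human, mouse or cynomolgus liver microsomes for 10 min.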

[3] = Metabolic stability in human liver microsomes assessed as parent compound remaining at 0.5 uM incubated for 10 mins; format: ADME; settings: read-out: Stability; outline: as §1
[4] = Metabolic stability in cynomolgus monkey liver microsomes assessed as parent compound remaining at 0.5 uM incubated for 10 mins; format: ADME, Macaca fascicularis; settings: read-out: Stability; outline: as §1
Cytochrome P450 1A2 = target: T2, Cytochrome P450 1A2 (Homo sapiens, UniProt P05177); assay: Inhibition of CYP1A2 (unknown origin); format: ADME
T2 sequence (P05177 whole entry): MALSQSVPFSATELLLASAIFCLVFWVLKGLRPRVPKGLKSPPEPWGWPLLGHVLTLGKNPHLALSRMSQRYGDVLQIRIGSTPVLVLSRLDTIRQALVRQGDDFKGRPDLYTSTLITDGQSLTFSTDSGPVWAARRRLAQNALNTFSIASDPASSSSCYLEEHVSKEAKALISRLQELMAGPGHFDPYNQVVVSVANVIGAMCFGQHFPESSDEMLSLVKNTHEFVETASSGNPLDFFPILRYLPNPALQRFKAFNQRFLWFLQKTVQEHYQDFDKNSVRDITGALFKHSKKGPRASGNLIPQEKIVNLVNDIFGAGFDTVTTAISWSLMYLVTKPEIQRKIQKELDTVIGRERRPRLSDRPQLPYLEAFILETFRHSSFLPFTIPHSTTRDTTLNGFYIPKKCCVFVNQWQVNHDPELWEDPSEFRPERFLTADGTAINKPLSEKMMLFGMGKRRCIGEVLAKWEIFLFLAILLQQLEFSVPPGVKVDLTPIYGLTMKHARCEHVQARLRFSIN

[5] = target: T1, Steroid 17-alpha-hydroxylase/17,20 lyase; assay: Inhibition of human CYP17A1 expressed in HEK293 cell microsomes using [3H]-pregnenolone as substrate incubated for 45 mins by scintillation proximity assay in presence of NADPH
[6] = Inhibition of cynomolgus monkey CYP11B1 using hydroxy progesterone as substrate incubated for 120 mins by LC-MS method; design: species or system Macaca fascicularis
[7] = Tmax in one day castrated cynomolgus monkey at 42 mg/kg, po bid measured after second dose administered at 8 hrs; format: ADME, organism-based, Macaca fascicularis; settings: male, in vivo
Outline: (§2)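 Castrated cynomolgus monkeys were studied over one day with oral BID dosing at time 0 and 8 h. Plasma levels were sampled at set time points over 1–24 h and reported as average ± standard deviation in nM, n = 4.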

[8] = Inhibition of cynomolgus monkey CYP21A2 using hydroxy progesterone as substrate incubated for 120 mins by LC-MS method; design: species or system Macaca fascicularis
[9] = target: T3, Cytochrome P450 11B1, mitochondrial (Homo sapiens, UniProt P15538); assay: Inhibition of CYP11B1 in human H295R cells using deoxycorticosterone as substrate incubated for 48 hrs by LC-MS method; format: ADME, cell-based
T3 sequence (P15538 whole entry): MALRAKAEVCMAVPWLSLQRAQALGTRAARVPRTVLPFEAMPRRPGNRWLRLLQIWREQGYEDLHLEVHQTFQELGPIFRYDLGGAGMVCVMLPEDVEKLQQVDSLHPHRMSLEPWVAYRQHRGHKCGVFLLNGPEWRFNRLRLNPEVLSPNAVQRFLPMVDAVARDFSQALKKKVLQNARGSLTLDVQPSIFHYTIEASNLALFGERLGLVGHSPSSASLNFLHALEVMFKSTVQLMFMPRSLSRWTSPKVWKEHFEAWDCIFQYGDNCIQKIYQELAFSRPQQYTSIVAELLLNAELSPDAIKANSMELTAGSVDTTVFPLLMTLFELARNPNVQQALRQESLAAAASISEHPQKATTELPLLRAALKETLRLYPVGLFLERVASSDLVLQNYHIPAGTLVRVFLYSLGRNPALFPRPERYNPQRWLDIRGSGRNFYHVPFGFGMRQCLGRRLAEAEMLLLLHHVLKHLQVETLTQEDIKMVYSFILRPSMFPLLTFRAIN

[10] = target: T4, Steroid 17-alpha-hydroxylase/17,20 lyase (Macaca fascicularis, UniProt Q2XVA1); assay: Inhibition of CYP17A1 in cynomolgus monkey using [3H]-pregnenolone as substrate incubated for 45 mins by scintillation proximity assay in presence of NADPH
T4 sequence (Q2XVA1 whole entry): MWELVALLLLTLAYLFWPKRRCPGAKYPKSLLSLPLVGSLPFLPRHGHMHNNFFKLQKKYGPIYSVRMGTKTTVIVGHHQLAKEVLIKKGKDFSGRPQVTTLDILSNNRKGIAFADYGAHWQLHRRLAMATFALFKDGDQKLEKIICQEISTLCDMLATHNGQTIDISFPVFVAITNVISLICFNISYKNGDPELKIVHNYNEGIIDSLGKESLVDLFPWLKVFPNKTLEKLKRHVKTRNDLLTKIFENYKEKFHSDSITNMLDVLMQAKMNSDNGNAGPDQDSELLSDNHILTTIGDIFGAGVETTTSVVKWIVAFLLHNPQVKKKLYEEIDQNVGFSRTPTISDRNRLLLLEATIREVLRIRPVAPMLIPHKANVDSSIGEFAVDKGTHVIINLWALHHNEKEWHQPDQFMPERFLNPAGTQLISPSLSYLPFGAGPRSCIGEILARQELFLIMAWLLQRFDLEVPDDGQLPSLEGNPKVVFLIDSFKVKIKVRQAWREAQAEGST

[11] = Tmax in one day castrated cynomolgus monkey at 42 mg/kg, po bid; format: ADME, organism-based, Macaca fascicularis; settings: male, in vivo; outline: as §2
[12] = target: T4, Steroid 17-alpha-hydroxylase/17,20 lyase; assay: In vivo inhibition of CYP17A1 in one day castrated cynomolgus monkey assessed as reduction in testosterone level in plasma at 42 mg/kg, po bid for 24 hrs by radiometric immunoassay; format: organism-based
[13] = target: T1, Steroid 17-alpha-hydroxylase/17,20 lyase; assay: Inhibition of CYP17A1 in human adrenal microsomes using [3H]-pregnenolone as substrate incubated for 90 mins by scintillation proximity assay in presence of NADPH; design: species or system Adrenal gland
Cynomolgus monkey [14] = assay: Decrease in cortisol level in one day castrated cynomolgus monkey at 42 mg/kg, po bid for 24 hrs by radiometric immunoassay; format: ADME, organism-based, Macaca fascicularis; design: scale not given: the % may be the effect or the level left; settings: in vivo
[15] = target: T4, Steroid 17-alpha-hydroxylase/17,20 lyase; assay: Inhibition of CYP17A1 in cynomolgus monkey adrenal microsomes using [3H]-pregnenolone as substrate incubated for 45 mins by scintillation proximity assay in presence of NADPH; design: species or system Adrenal gland
Cynomolgus monkey [16] = assay: Increase in progesterone level in one day castrated cynomolgus monkey at 42 mg/kg, po bid for 24 hrs by radiometric immunoassay; format: ADME, organism-based, Macaca fascicularis; settings: in vivo

Compound	remaining at 10 min, 0.5 µM [2] [%]	remaining at 10 min, 0.5 µM [3] [%]	remaining at 10 min, 0.5 µM [4] [%]	IC50 (Cytochrome P450 1A2) [nM]	IC50 [5] [nM]	other results
Cc1ccncc1-c1cccc2c1cnn2-c1ccc(F)cc1	11	100	–	190	5	–
C[C@]12CC[C@H](O)CC1=CC[C@@H]1C2CC[C@]2(C)C(c3cccnc3)=CCC12 (some centres undefined)	–	–	–	–	–	IC50 [6]: 2460 nM; Tmax [7]: 9.5 h; IC50 [8]: 149 nM; IC50 [9]: 872 nM; IC50 [10]: 2 nM; Tmax [11]: 1 h; inhibition (INH) [12]: Active; IC50 [13]: 21 nM; Activity (Cynomolgus monkey [14]): 80%; IC50 [15]: 3 nM; Activity (Cynomolgus monkey [16]): 1247%
Cc1ccncc1-c1cccc2c1cnn2-c1ccccc1	4	78	39	119	4	–
Cc1ccncc1-c1cccc2c1cnn2-c1ccccn1	8	95	19	140	2	–
Cc1ccncc1-c1cccc2c1cnn2-c1nccs1	8	69	–	80	4	–
Cc1ccncc1-c1cccc2c1cnn2-c1cccnn1	17	89	–	270	3	–
Cc1ccncc1-c1cccc2c1ncn2-c1nccs1	16	92	42	75	8	Selectivity ratio [1]: 14
Cc1ccncc1-c1cccc2c1cnn2-c1cscn1	12	62	–	70	5	–

Further lines, with some results ahead:

remaining at 10 min, 0.5 µM [2] [%]	remaining at 10 min, 0.5 µM [3] [%]	remaining at 10 min, 0.5 µM [4] [%]	IC50 (Cytochrome P450 1A2) [nM]	IC50 [5] [nM]	Compound	other results
59	98	83	180	–	Cc1ccncc1-c1cccc2c1ncn2-c1cnccn1	Selectivity ratio [1]: 18
42	90	50	150	8	Cc1ccncc1-c1cccc2c1ncn2-c1cscn1	–
33	96	100	94	6	Cc1ccncc1-c1cccc2c1ncn2-c1ccccn1	Selectivity ratio [1]: 8
7	72	53	4000	5	Cc1ccncc1-c1cccc2c1cnn2-c1cnccn1	–
